Assay outcomes: PubChem, several laboratories
XBP1 UPR activ: activators of adaptive arm of unfolded protein response (XBP1). CHO-XBP1 luciferase reporter, IRE1-XBP1 UPR activation, luminescence; percent of tunicamycin response, DMSO as zero. activation, % at 20 µM. 0.33% of 330,000 active. AID 463104;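 active means versus positive control, 20 µM dose yields 30% or more activation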;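 further: 100% = tunicamycin at 10 µg/mL and 0% = DMSO only wells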
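Assay system: CHO-XBP1 luciferase reporter cells; Schedule: 6 h treatment, 37 °C; Detection: glow luminescence from Steady-Glo reagent; Benchmarks: high control tunicamycin 10 µg/mL final, low control DMSO vehicle only.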
Bfl-1 A1 inh: inhibitors of the anti-apoptotic protein A1, read as caspase activation | AID 2462 | MEF A1-2A-BIM cells, Caspase-Glo 3/7 luminescence, 3 h; percent of clofoctol response, vehicle zero | caspase activation, % (concentration not given with the values) | 0.066% of 330,000 active;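 active means over half of replicate activation scores above 10%, or exactly half above 10 with the replicate mean above 10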
CHOP UPR activ: activators of apoptotic arm of unfolded protein response (CHOP); activation, % at 10 µM; CHO-CHOP luciferase reporter, UPR activation, luminescence; percent of tunicamycin response over DMSO baseline; 0.34% of 330,000 active;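 active means at 10 µM dose, activation of 40% or more, normalized to positive control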;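 further: 100% = tunicamycin at 10 µg/mL and 0% = DMSO alone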
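System: CHO-CHOP luciferase reporter cell line | Buffer or medium: F12 medium containing 10% fetal bovine serum | Doses: One dose, 10 µM in 0.5% DMSO | Times: 6 h compound exposure at 37 °C after overnight seeding | Signal: Luciferase luminescence | Read-out: % activation vs tunicamycin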
MC4R barr agon: human MC4R agonism via beta-arrestin; 0.98% of 360,000 active; activation, % at 8.9 µM; U2OS MC4R beta-arrestin complementation, luminescence; percent of melanotan II response, DMSO zero; P32245;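 active means activation above a per-plate cutoff, the mean activation of sample wells on that plate plus 3 SD, cut at about 8% in these data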
Target sequence (P32245 whole entry, looked up): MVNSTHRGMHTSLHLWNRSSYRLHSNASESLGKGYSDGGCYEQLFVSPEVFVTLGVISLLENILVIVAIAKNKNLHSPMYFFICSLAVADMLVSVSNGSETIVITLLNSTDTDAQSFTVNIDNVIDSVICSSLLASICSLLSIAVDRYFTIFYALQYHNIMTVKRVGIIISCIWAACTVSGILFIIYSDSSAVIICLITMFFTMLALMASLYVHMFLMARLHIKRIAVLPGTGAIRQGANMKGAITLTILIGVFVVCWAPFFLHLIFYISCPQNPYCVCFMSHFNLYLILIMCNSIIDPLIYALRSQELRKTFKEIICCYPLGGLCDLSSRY
MC4R antagonist: human MC4R antagonism in cAMP assay; P32245; MC4R-expressing cells, MTII-stimulated cAMP, LANCE TR-FRET; inhibition, % at 6.5 µM; 0.48% of 360,000 active;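 active means inhibition above its plate's cutoff, the mean of tested wells on that plate plus 3 SD, cut at about 29% in these data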;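 further: 0% = Melanotan II alone and 100% = Melanotan II plus saturating MCL0020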
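Material: human MC4R-expressing U2OS cells. Probe or stimulus: Melanotan II challenge. Dosing: 6.5 µM single dose. Times: 30-min compound, 1-h challenge, 1-h detection, room temperature. Technique: TR-FRET with Eu-cAMP and labeled anti-cAMP, 671 nm. Replication: singlicate.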
CHOP UPR conf: apoptotic UPR (CHOP) activation, confirmed | shares compounds with CHOP UPR activ | CHO-CHOP cells, CHOP-luciferase reporter luminescence; percent of tunicamycin response, DMSO as zero | activation, % at 10 µM | 64% of 1,000 active; in the data active means activation above about 33%;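 further: 0% = DMSO wells and 100% = tunicamycin 10 µg/mL wells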
Active calls of the source: *; · = not tested or not shown. Compounds with a hit are over-represented: about 2% of the library has one in this group of screens.

SMILES | XBP1 UPR activ | Bfl-1 A1 inh | CHOP UPR activ | MC4R barr agon | MC4R antagonist | CHOP UPR conf
Cc1c(NC(=O)c2cccc(NC(=O)C(C)Oc3ccccc3)c2)c(=O)n(-c2ccccc2)n1C (centres undefined) | · | · | · | -2 | -1 | ·
O=C(CSc1nc2cc(Cl)ccc2o1)Nc1ccc(N2CCOCC2)cc1 | 1 | · | -1 | 19* | -3 | ·
CC(=O)Nc1ccc(C(=O)Nc2cccc(S(=O)(=O)N(C)c3ccccc3)c2)cc1 | -2 | 1 | 0 | 1 | 8 | ·
CCn1c(O)c(C2=c3ccccc3=NC2=O)c2cc(Br)ccc21 | -7 | 2 | 111* | · | · | 83*
O=S(=O)(Nc1cccc2cccnc12)c1ccc(S(=O)(=O)N2CCCC2)cc1 | -7 | 0 | 134* | -3 | 16 | 99*
COc1ccc(CN2C(=NC(=O)CCc3ccccc3)SC3CS(=O)(=O)CC32)cc1 (centres undefined) | -3 | -1 | 4 | 1 | 0 | ·
CC(C)Nc1nc(NCCOc2ccccc2)c2sccc2n1 | · | · | · | 0 | 4 | ·
CC(C)N(C(C)C)S(=O)(=O)c1ccc(N2CCc3ccccc3C2)nc1 | 29 | 0 | 64* | 0 | 7 | 2
COc1ccc2cc3cc(C(=O)NCCc4ccc(OC)c(OC)c4)oc3nc2c1 | 3 | -1 | -1 | 6 | 6 | ·
Nn1c(SCC(=O)NC2CCCC2)nnc1C(F)(F)F | · | · | · | -1 | 10 | ·
CC(=O)NC(c1cccc(F)c1)c1nc(/C=C/c2ccccc2)cs1 (centres undefined) | · | · | · | -1 | 2 | ·
C=CCOc1cccn2c(N(C=O)Cc3ccc(OC)cc3)c(CC)nc12 | · | · | · | 1 | -3 | ·
N=C1N(/N=C/c2ccccc2)C(=Nc2ccccc2)C(=S)N1c1ccccc1 | 4 | 0 | 76* | -1 | 1 | 8
Cc1ccc2cccc(NS(=O)(=O)c3ccccc3)c2n1 | 0 | 0 | 446* | · | · | 94*
Cc1ccc(/C=C/C(=O)c2ccc([N+](=O)[O-])o2)cc1 | -4 | 7.9* | 189* | · | · | 135*
COc1ccc(CN(C)c2ncnc3sccc23)c(OC)c1OC | -4 | 0 | 1 | -2 | -8 | ·
O=C(C=C=Nc1ccccc1)C(=O)N=C=Cc1ccccc1 | 1 | 0 | 225* | -3 | 21 | 135*
O=C(NC(c1ccc(-c2ccccc2)cc1)c1cnccn1)C1CCN(Cc2ccc3c(c2)OCO3)CC1 (centres undefined) | · | · | · | -2 | 6 | ·
O=C(Nc1scc(-c2ccccc2)c1C(=O)O)c1ccccc1F | -2 | -7 | 4 | -2 | 5 | ·
Cn1cccc1C(=O)NC(=O)COC(=O)c1ccc(S(C)(=O)=O)c([N+](=O)[O-])c1 | -8 | 2 | -7 | -2 | -17 | ·
Cc1ccc(S(=O)(=O)N2CCCCC2)cc1NC(=O)COC(=O)CN1C(=O)NC2(CC(C)CC(C)(C)C2)C1=O (centres undefined) | · | · | · | -4 | -6 | ·
O=C(C[C@H]1C[C@H](C(=O)N2CCCCC2)[C@@]2(CCc3ccccc3)c3[nH]c4ccc(Cl)cc4c3CCN2C1=O)NCCN1CCOCC1 | -5 | · | 52* | -1 | 4 | 0
Cc1ccc(-c2csc3ncnc(Sc4nnc(CN5CCCCCC5=O)o4)c23)cc1 | -6 | 0 | 82* | -1 | 6 | 80*
Cc1c(NC(=O)CN2C(=O)NC(C)(c3ccccc3)C2=O)c(=O)n(-c2ccccc2)n1C (centres undefined) | -2 | 1 | 0 | 0 | 29* | ·
O=S(=O)(Nc1cccc2cccnc12)c1ccccc1 | -9 | -1 | 368* | -4 | 0 | 58*
O=C(COc1ccc(/C=N/NC(=O)c2cc3ccccc3o2)cc1Cl)Nc1ccccc1 | 7 | 64* | 51* | 20* | 1 | -3
Cc1ccc(C)c(C(=O)Cn2ncc(Cl)c(Cl)c2=O)c1 | -1 | 0 | 87* | -2 | 21 | 67*
CC(=O)OC1(C)C=Cc2ccccc2C1=NS(=O)(=O)c1ccccc1 (centres undefined) | · | · | · | -2 | -2 | ·
CN1CCN(c2ccc(CNC(=O)C3Cc4c(-c5ccc(Cl)cc5)ccnc4O3)cc2)CC1 (centres undefined) | · | · | · | 2 | 1 | ·
